In paper PMC4530033 (Journal of immunology (Baltimore, Md. : 1950), 2015):

Key:
DNMT1 = DNMT1 (Homo sapiens, UniProt P26358); assay: DNMT enzymatic activity in vitro; assay type: biochemical; settings: recombinant DNMT1; 10-dose, 3-fold serial dilutions starting at 10 μM
How it was run: (§1)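 Recombinant human enzyme with ³H-S-adenosylmethionine as substrate. Test compound was run at 10 doses, 3-fold serial dilution from 10 μM. […] Activity was plotted against concentration and IC50 fitted by curve regression. Three independent assays used three compound lots.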

DNMT3a = DNMT3a (Homo sapiens, UniProt Q9Y6K1); assay: DNMT enzymatic activity in vitro; assay type: biochemical; settings: recombinant DNMT3a; 10-dose, 3-fold serial dilutions starting at 10 μM
Chain of DNMT3a (Q9Y6K1 whole entry, looked up, species assumed): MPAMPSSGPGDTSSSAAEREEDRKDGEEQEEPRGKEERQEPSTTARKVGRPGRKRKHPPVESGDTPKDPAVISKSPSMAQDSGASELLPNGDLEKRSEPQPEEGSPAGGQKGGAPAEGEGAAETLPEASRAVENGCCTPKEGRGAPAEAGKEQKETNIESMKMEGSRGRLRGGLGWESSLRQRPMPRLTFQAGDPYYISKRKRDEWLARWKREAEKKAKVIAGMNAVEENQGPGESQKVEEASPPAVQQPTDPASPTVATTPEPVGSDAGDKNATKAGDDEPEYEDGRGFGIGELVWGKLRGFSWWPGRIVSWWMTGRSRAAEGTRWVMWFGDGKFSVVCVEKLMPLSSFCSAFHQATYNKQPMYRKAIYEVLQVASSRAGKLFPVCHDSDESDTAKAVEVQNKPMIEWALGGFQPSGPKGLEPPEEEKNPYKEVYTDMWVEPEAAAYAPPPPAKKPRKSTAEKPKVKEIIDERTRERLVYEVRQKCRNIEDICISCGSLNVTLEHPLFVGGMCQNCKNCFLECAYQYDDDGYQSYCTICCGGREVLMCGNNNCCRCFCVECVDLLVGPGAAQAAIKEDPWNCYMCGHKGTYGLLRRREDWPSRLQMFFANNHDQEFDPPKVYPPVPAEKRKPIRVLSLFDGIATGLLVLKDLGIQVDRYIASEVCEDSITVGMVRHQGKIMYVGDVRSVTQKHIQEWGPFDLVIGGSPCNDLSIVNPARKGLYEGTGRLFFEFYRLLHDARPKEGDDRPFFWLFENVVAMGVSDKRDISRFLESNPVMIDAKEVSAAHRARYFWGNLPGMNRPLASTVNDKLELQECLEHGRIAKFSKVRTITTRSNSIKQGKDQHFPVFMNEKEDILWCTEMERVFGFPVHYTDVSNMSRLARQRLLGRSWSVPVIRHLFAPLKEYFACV
How it was run: as §1

DNMT3b = DNMT3b (Homo sapiens, UniProt Q9UBC3); assay: DNMT enzymatic activity in vitro; assay type: biochemical; settings: recombinant DNMT3b; 10-dose, 3-fold serial dilutions starting at 10 μM
How it was run: as §1

LS411N and SW620 cells [1] = assay: Global H3K9 methylation by Western blot of histone acidic extracts; assay type: cell-based, human; settings: 2 days
How it was run: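 Cells were exposed to test compound at several concentrations for 2 days. Lysis buffer was 20 mM Tris-HCl pH 8, 150 mM NaCl, 5 mM EDTA, 0.5% NP-40 with protease inhibitors, for 30 min. After centrifugation the pellet went into 0.1M HCl on ice for 30 min. The acid extract was neutralised with Tris-HCl pH 9.0, blotted for H3K9me2/H3K9me3, and reprobed for total H3 as normaliser.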

LS411N and SW620 cells [2] = assay: BNIP3 promoter DNA methylation by methylation specific-PCR; assay type: cell-based, human; settings: 3 days
How it was run: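 Cells were exposed to test compound at several concentrations for 3 days. Methylation status of the BNIP3 promoter CpG island was then assessed by methylation-specific PCR, with separate primers for the unmethylated and methylated forms.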

[3] = system: LS411N-5FU-R and SW620-5FU-R cells; assay: Fas expression; assay type: cell-based, human; settings: 20 nM, 2 days
How it was run: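 Cells were cultured with or without 20 nM test compound for 2 days. Surface Fas was measured by flow cytometry with a Fas-specific mAb against an IgG isotype control, quantified as MFI (mean, SD). Fas mRNA in SW620-5FU-R was measured by real-time RT-PCR.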

SW620 and SW480 cells = assay: ChIP analysis of the FAS promoter region; assay type: cell-based, human; settings: 2 days
How it was run: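 Cells (SW620 given 50 nM test compound for H3K9me3 and RNA Pol II; SW480 and SW620 for H3K9ac) treated 2 days. ChIP followed the kit manufacturer's protocol with anti-H3K9me3, anti-H3K9ac or anti-RNA Pol II, and IgG as the negative control. The FAS promoter ChIP 1 region was read by semi-quantitative PCR and by real-time PCR, against 2 ng genomic DNA set at 1.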

[4] = system: LS411N-5FU-R and SW620-5FU-R cells; assay: Sensitization to FasL-induced apoptosis; assay type: cell-based, human; settings: sublethal doses plus FasL, 24h
[5] = system: SW620-5FU-R and LS411N-5FU-R cells; assay: Cell surface DR4 and DR5 expression by flow cytometry; assay type: cell-based, human; settings: 2 days
How it was run: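 Cells were plated at 1×10^5 per well and exposed to 0, 20 or 50 nM test compound. They were then stained with anti-DR4 (TRAIL-R1) or anti-DR5 (TRAIL-R2) antibodies and analysed by flow cytometry.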

[6] = system: LS411N-5FU-R and SW620-5FU-R cells; assay: Sensitization to Drozitumab-induced apoptosis; assay type: cell-based, human; settings: verticillin A 20 nM, Drozitumab 500 ng/ml, 24h
How it was run: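 Cells were given test compound (20 nM), drozitumab (500 ng/ml) or both for 24 h. Floating and adherent cells were pooled and stained with Annexin V and PI, then read by flow cytometry. % apoptotic death = % Annexin V⁺PI⁺ of treated minus untreated control (mean, SD).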

[7] = Mouse serum liver enzyme profiles; assay type: in vivo; settings: at the efficacious dose (1 mg/kg i.v.); preliminary assays
[8] = system: metastatic human CRC cells; assay: Cell growth / viability; assay type: cell-based

Chain of DNMT1 (P26358 whole entry, species assumed): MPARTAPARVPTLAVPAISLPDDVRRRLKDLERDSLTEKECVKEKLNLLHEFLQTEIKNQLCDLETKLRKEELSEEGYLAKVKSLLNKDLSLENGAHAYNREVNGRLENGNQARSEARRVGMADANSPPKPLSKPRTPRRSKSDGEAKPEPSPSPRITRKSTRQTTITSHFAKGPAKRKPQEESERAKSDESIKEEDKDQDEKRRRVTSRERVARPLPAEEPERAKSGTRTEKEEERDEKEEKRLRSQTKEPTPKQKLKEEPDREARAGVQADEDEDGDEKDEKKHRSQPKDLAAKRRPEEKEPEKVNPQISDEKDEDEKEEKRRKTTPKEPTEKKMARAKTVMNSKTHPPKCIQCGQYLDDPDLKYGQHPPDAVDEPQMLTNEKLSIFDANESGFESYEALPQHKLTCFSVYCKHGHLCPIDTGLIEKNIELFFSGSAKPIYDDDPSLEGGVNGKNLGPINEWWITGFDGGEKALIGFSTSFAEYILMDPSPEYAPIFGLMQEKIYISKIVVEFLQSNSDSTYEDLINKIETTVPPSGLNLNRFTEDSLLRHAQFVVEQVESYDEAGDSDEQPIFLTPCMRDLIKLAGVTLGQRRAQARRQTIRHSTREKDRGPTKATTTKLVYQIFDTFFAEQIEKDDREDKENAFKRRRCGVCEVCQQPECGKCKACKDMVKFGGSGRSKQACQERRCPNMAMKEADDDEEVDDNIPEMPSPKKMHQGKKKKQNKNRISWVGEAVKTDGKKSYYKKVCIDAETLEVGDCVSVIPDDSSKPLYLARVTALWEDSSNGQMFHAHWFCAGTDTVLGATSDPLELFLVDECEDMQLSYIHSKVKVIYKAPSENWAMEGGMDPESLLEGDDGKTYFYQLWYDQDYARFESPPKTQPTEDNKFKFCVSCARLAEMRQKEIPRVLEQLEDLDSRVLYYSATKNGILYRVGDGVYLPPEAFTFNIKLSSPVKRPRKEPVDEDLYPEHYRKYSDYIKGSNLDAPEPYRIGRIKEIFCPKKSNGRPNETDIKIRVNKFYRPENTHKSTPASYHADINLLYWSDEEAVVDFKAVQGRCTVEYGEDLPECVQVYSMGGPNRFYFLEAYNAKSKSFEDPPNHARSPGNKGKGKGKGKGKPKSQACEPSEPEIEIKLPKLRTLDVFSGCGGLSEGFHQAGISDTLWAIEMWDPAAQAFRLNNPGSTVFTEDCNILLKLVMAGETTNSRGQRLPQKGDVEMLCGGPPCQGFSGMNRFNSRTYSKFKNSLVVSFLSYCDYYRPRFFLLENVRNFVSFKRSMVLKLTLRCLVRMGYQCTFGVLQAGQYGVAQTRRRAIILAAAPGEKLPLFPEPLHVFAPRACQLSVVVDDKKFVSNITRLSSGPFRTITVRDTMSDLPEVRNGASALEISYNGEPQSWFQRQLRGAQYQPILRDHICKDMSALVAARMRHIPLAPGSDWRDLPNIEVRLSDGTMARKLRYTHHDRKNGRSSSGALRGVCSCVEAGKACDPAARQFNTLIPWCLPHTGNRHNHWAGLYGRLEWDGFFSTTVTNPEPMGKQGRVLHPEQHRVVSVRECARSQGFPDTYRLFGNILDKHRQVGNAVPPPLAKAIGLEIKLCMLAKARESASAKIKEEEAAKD

Row | Compound | effect on DNMT1 enzymatic activity (DNMT1) | effect on DNMT3a enzymatic activity (DNMT3a) | effect on DNMT3b enzymatic activity (DNMT3b) | H3K9me2 and H3K9me3 levels (LS411N and SW620 cells [1]) | DNA demethylation of the BNIP3 promoter region (LS411N and SW620 cells [2]) | cell surface Fas receptor level ([3]; LS411N-5FU-R and SW620-5FU-R cells, flow cytometry) | Fas mRNA level ([3]; SW620-5FU-R cells, real time RT-PCR) | H3K9ac level in the FAS promoter region (SW620 and SW480 cells; SW480 cells) | H3K9me3 level in the FAS promoter region (SW620 and SW480 cells; SW620 cells, 50 nM) | RNA Pol II level in the FAS promoter region (SW620 and SW480 cells; SW620 cells, 50 nM) | H3K9ac level in the FAS promoter region (SW620 and SW480 cells; SW620 cells, increase) | sensitization of tumor cells to FasL-induced apoptosis [4] | DR4 expression [5] | DR5 expression level [5] | cell sensitivity to Drozitumab [6] | liver toxicity [7] | sensitivity of 5-FU-resistant human CRC cells to verticillin A ([8]; 5-FU-resistant cells versus parent cell lines (Fig. S2B)) | dose effective in suppression of metastatic human CRC cell growth ([8]; relatively high dose) [nM]
1 | CN1C(=O)[C@]23SS[C@@]1(C)C(=O)N2[C@H]1Nc2ccccc2[C@@]1([C@@]12c4ccccc4N[C@@H]1N1C(=O)[C@@]4(C)SS[C@]1(C(=O)N4C)[C@H]2O)[C@@H]3O [Verticillin A, verticillin A] | no inhibitory effect | no inhibitory effect | no inhibitory effect | diminished | did not result in DNA demethylation | significantly increased | significantly increased | dramatically increased | decreased | did not identify an increase | at a low degree | significantly greater efficacy than either decitabine or vorinostat | did not alter | increased | significantly increased | minimal liver toxicity | as sensitive to verticillin A as the parent cell lines | 100
2 | Nc1ncn([C@H]2C[C@H](O)[C@@H](CO)O2)c(=O)n1 [decitabine] | – | – | – | – | – | – | – | – | – | – | – | to a small degree | – | – | – | – | – | –
3 | O=C(CCCCCCC(=O)Nc1ccccc1)NO [vorinostat] | – | – | – | – | – | – | – | – | – | – | – | to a small degree | – | – | – | – | – | –
